Measurements of several laboratories.
Lines come from different studies, so protocols differ.
Observed: cell growth or viability

Cc1nc(Nc2ncc(C(=O)Nc3c(C)cccc3Cl)s2)cc(N2CC[C@H](O)C2)n1 — inhibition (OCI-Ly7; ATP luminescence; 10 µM, 72 h): 57%
CC1(C)C[C@H]2[C@H]1CC[C@]1(C)CCC[C@@]2(n2cc(C(=O)NCCN)nn2)C1 — inhibition (HT-29; CCK-8; 10 µM): 53.4%
C=C(NC(=O)C(=C)NC(=O)c1csc(C2=N[C@@H]3c4csc(n4)[C@H]4NC(=O)c5csc(n5)[C@H]([C@](C)(O)[C@@H](C)O)NC(=O)[C@H]5CSC(=N5)/C(=C/C)NC(=O)[C@H]([C@@H](C)O)NC(=O)c5csc(n5)[C@]3(CC2)NC(=O)[C@H](C)NC(=O)C(=C)NC(=O)[C@H](C)NC(=O)[C@H]([C@@H](C)CC)N[C@@H]2C=Cc3c([C@H](C)O)cc(nc3[C@H]2O)C(=O)O[C@@H]4C)n1)C(N)=O — EC50 (SQ20B): 0.7 µM
O=c1c2cc(Cl)ccc2nc(-c2ccccc2)n1N=Cc1ccc(Cl)cc1Cl — IC50 (LLC-PK1; MTT; 72 h): 264 µM
CCC(=O)NCc1ccc(-c2cnc(C3CN(C(=O)c4ccc(NC(=O)[C@@H]5CC(C)(C)CN5)s4)C3)s2)c2ccccc12 — GI50 (IMR-90; SRB; 7 days): > 10 µM
O=c1c2cc(Cl)ccc2nc(-c2ccccc2)n1N=Cc1cccnc1 — IC50 (LLC-PK1; MTT; 72 h): 326 µM
CC1(C)C[C@H]2[C@H]1CC[C@]1(C)CCC[C@@]2(n2cc(C(=O)Nc3ccc(Cl)cc3)nn2)C1 — inhibition (HT-29; CCK-8; 50 µM): 16.8%
O=c1c2cc(Cl)ccc2nc(-c2ccccc2)n1N=Cc1ccc2c(c1)OCO2 — IC50 (LLC-PK1; MTT; 72 h): 60.2 µM
CC1(C)C[C@H]2[C@H]1CC[C@]1(C)CCC[C@@]2(n2cc(C(=O)O)nn2)C1 — inhibition (HT-29; CCK-8; 10 µM): < 50%
